This passage reports IC50, Activity and inhibition results from ChEMBL document CHEMBL4316599, “Synthesis, in vitro and in vivo biological evaluation of substituted 3-(5-imidazo[2,1-b]thiazolylmethylene)-2-indolinones as new potent anticancer agents” (Eur J Med Chem, 2019).

Calls of active or inactive are those of the source. No cut-off for these calls is given here.

One experiment deals with Tubulin (Bos taurus, UniProt Q6B856+Q862L2+Q862F3). The experiment can be described thus: Inhibition of bovine brain tubulin polymerization after 20 mins by spectrophotometric analysis. In a few lines:
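Bovine brain tubulin (10 μM) in glutamate buffer preincubated with varying compound levels at 30 °C, then chilled to 0 °C. GTP added to 0.4 mM final, then warmed to 30 °C. Assembly followed by turbidity at 350 nm. IC50 is the concentration halving the extent of assembly after 20 min.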

In a further experiment the test system is HeLa. Description: Induction of apoptosis in human HeLa cells assessed as increase in caspase-9 activity at 50 to 250 nM after 24 hrs by Western blot analysis. The experiment is classed as functional, cell-based. In a few lines:
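HeLa cells treated 24 h, washed in ice-cold PBS and lysed on ice 30 min. Lysates were spun at 15000 x g, 4 °C. 10 µg protein run on SDS-PAGE and blotted to PVDF. Blots were blocked in 5% BSA overnight at 4 °C and probed 2 h at room temperature. Detection by HRP-secondary and ECL, with bands normalized to β-actin as fold of untreated. Three independent experiments, one-way ANOVA/Dunnett.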

For another experiment, the target named is Tubulin (Bos taurus) (UniProt Q6B856+Q862L2+Q862F3). Description: Inhibition of [3H]colchicine binding to bovine brain tubulin at 50 uM after 20 mins relative to control. In short, it runs like this:
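Reaction mixtures held 1 μM tubulin, 5 μM [³H]colchicine and test compound at 5 or 50 μM. Read-out was percent inhibition of colchicine binding.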

Compound `O=C1Nc2c(ccc3ccccc23)C1=Cc1c(-c2ccncc2)nc2sccn12` gave an IC50 against Tubulin of 14 µM. Further, the outcome with HeLa was Active. The inhibition at Tubulin (Bos taurus) worked out at 51%.
